# Compound activity (PubChem BioAssay)
# Shown are actives, neighbours in structure and some others; about 2.4% of the full set was active somewhere.
# EWS-Fli block = blocks EWS/Fli oncoprotein-driven transcription. A673 NR0B1-luciferase reporter, viability-normalised. inhibition, % at 12.6 µM. actives 0.67% (n = 350,000). AID 651661;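 active = mean inhibition of at least 50% after viability correction, with every replicate also passing that limit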;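 also: firefly luciferase signal divided by Alamar Blue viability fluorescence both relative to DMSO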
# E-selectin induc = induces E-selectin expression in human endothelial cells | P16581 | HUVEC E-selectin immunofluorescence imaging; normalized: neutral wells 0, TNF-alpha wells 100 | activation, % at 7.58 µM | actives 0.37% (n = 260,000);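 active = mean E-selectin-positive cell signal at least 10% of the positive control, reached in at least 60% of replicates, without over 20% cell loss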
# Target sequence (P16581 whole entry, looked up): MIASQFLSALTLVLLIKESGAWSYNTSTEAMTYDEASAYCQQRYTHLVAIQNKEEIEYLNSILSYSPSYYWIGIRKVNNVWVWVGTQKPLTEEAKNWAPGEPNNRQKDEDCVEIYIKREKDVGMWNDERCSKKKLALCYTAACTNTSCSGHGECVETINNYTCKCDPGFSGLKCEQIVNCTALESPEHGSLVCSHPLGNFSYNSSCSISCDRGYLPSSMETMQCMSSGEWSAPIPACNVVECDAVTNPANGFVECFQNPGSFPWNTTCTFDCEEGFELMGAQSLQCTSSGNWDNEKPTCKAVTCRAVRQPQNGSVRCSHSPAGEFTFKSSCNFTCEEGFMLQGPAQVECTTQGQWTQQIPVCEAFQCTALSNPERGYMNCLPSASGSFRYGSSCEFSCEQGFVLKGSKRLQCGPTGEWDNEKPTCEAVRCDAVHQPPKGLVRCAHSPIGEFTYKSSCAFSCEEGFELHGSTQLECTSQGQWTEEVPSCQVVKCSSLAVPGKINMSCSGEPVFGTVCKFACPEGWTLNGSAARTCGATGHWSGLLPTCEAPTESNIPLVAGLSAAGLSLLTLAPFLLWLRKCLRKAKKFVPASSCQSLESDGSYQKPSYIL
#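 Test system – human umbilical vein endothelial cells (HUVEC), E-selectin induction · Input – 3,000 HUVEC seeded per well · Buffer or medium – EGM-2, gelatin · Compound dosing – single-point compound dose · Detection – immunofluorescence imaging · Measure – percent E-selectin-positive cells · Controls – TNF-alpha high, DMSO low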
# Ecoli rRNA inh = selective bacterial rRNA inhibition in E. coli; GFP signal change (wild-type ribosome), % (concentration not given with the values); actives 1.6% (n = 350,000); E. coli WT GFP vs humanized-ribosome RFP mutants, fluorescence, 24 h; hits give low values; DMSO median 0, no signal -100;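 active = significant combined selectivity score with lowered wild-type GFP, culture density cut under 30%, mutant RFP and density less affected; inactive = any of these conditions unmet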
# LGR2 inh = inhibitors of bursicon-induced Drosophila LGR2 receptor cAMP signaling. AID 720647. actives 0.35% (n = 380,000). inhibition, % at 9.99 µM. HEK293 LGR2, CRE-luciferase, bursicon-stimulated, 4 h;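 active = drop in luminescence signal, shown as inhibition above about 50% in the replicate tests, limit read from the data, passing the limit was not always enough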;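 also: agonist challenge used bursicon conditioned medium at about half maximal strength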
# Active calls of the source: *; / = no result given.
SMILES,EWS-Fli block,E-selectin induc,Ecoli rRNA inh,LGR2 inh
CCOc1ccc(S(=O)(=O)NCc2cccnc2)cc1NC(=O)c1ccccc1,-13,0,0,-28
COc1ccc(NC(=O)C2Cc3c(-c4cccc(NC(C)=O)c4)ccnc3O2)cc1 (stereo unspecified),52*,2,-2,-24
CCOc1ccc(N(C)S(=O)(=O)c2cc(-c3cc(C)no3)ccc2OC)cc1,/,/,-37*,1
COc1cc(NC(=O)c2cccc3c(-c4cnn(C)c4)coc23)cc(OC)c1OC,-5,0,-11,73*
Cc1c(NC(=O)c2ccc(-c3ccc([N+](=O)[O-])cc3Cl)o2)c(=O)n(-c2ccccc2)n1C,13,/,-22*,-7
Cc1ccc2nc3ccc(N4CCCC4)nn3c(=O)c2c1,/,/,/,-57
Cc1cccc(OCC(=O)NCC(=O)N/N=C/c2ccc(O)cc2O)c1,24,5,-30*,-19
CC(=O)N(C)C[C@@H]1Oc2ccccc2C(=O)N(C)C[C@H]1C,/,/,-1,/
C[C@H](CO)N1C[C@H](C)[C@@H](CN(C)Cc2ccc(-c3ccccc3)cc2)Oc2c(NC(=O)Nc3ccccc3)cccc2C1=O,/,2,-1,-4
C#Cc1cccc(C(=O)N2CCCC(Nc3cccc(F)c3)C2)c1 (stereo unspecified),-2,0,-33*,11
Cc1nn(C)c(C)c1/C=N/NC(=O)CCn1cc([N+](=O)[O-])cn1,72*,/,8,13
Cc1ccc2nc(-c3ccc(NC(=S)NCC(C)(C)CN(C)C)cc3)sc2c1,6,9,-36*,20
COc1ccc(-c2[nH]nc3nc(N4CCN(C(=O)c5ccoc5)CC4)cc(C(F)(F)F)c23)cc1,55*,0,-10,-7
COc1ccc(CC(N)c2csc(NC(=O)Nc3ccccc3Cc3ccccc3)n2)cc1 (stereo unspecified),58*,0,-54,-6
COc1cc(OC)nc(Oc2ccccc2C(=O)Oc2ccccc2Cl)n1,-1,/,-23*,-7
COc1cccc(S(=O)(=O)N2CCCCN3[C@H](CO)[C@H](c4ccc(C#CC(C)C)cc4)[C@H]3C2)c1,26,-1,-58,-3
Cc1ccc(S(=O)(=O)CCC(=O)OCc2ccc(Cl)cc2)cc1,7,/,-26*,-7
N/C(=N\OC(=O)CC(c1ccccc1)c1ccccc1)c1cccnc1,13,/,-20*,14
COc1ccc2c3c([nH]c2c1)[C@@H](CO)N(C(=O)c1ccc(F)cc1)CC31CCN(C)CC1,/,/,1,/
Cc1ccc(-n2c(Cc3cccc4ccccc34)n[nH]c2=S)c(C)c1,10,0,-45*,5
CCOCCCNC(=O)C(c1ccc(C)cc1)N(Cc1cccs1)C(=O)c1ccccn1 (stereo unspecified),0,/,-4,-16
CNC[C@H]1Oc2ccc(N)cc2C(=O)N(C)C[C@H]1C,/,/,2,/
C[C@H]1CN([C@@H](C)CO)C(=O)c2cccc(NS(=O)(=O)c3ccccc3)c2O[C@H]1CN(C)Cc1ccc(-c2ccccc2)cc1,1,0,-3,7
COc1ccccc1C(C[N+](=O)[O-])c1c(N)n(C)c(=O)n(C)c1=O (stereo unspecified),23,5,-34*,69*
Cc1ccc(NC(=O)c2cc(C)n(-c3cccc(C)c3)c2C)cc1,-97,-1,/,-65
SMILES,EWS-Fli block,E-selectin induc,Ecoli rRNA inh,LGR2 inh
COc1ccc(OC)c(/C=C/C(=O)OCC(=O)Nc2cccc(C(C)=O)c2)c1,/,/,/,-11
CCCCNC(=O)c1cc2c(C)cc(C)cc2[nH]1,0,21,-22*,0
O=C(CN1C(=O)c2ccccc2S1(=O)=O)c1ccccc1Cl,82*,0,10,96*
CCC(=O)NCCc1cc2ccc(C)cc2[nH]c1=O,-4,0,13,-6
O=C(CNC(=O)C(c1ccccc1)c1ccccc1)N/N=C/c1ccc(O)cc1O,26,4,-20*,9
Cc1ccc(C(=O)N(Cc2nnc(-c3ccc(Cl)cc3)o2)C2CC2)o1,-14,59*,1,-25
CC(C)(C)C1CCC(=NOC(=O)c2ccc(F)cc2)CC1 (stereo unspecified),3,3,-41*,3
C[C@@H]1CN([C@H](C)CO)C(=O)c2cccc(NC(=O)Nc3ccc4c(c3)OCO4)c2O[C@H]1CN(C)CC1CCCCC1,/,0,-13,-18
COCC#Cc1ccc([C@H]2[C@H]3CN(C(=O)c4cccnc4)CC(=O)N3[C@H]2CO)cc1,15,1,-1,-8
CCCCOC(=O)NC1CCc2cc(OC)c(OC)c(OC)c2-c2ccc(SC)c(=O)cc21 (stereo unspecified),55*,3,5,-2
COc1ccc(CNC(=O)/C=C/c2ccc(S(=O)(=O)NCc3ccco3)cc2)cc1OC,/,/,/,22
C[C@@H]1CN([C@H](C)CO)C(=O)c2cccc(NC(=O)CCCCCC(=O)Nc3ccccc3N)c2O[C@@H]1CN(C)CC1CCCCC1,/,1,0,-17
O=C(C[C@@H]1C[C@@H]2c3cc(NC(=O)Nc4ccc(C(F)(F)F)cc4)ccc3O[C@@H]2[C@H](CO)O1)NC1CCCCC1,-4,1,-7,-1
Cc1ccc2c(c1)c1c(n2CC(O)CN2CCCCCC2)CCCC1 (stereo unspecified),13,0,0,1
COc1ccc(-c2nc(N=Nc3ccc(O)cc3)n[nH]2)cc1,-20,0,-27*,-8
O=C(O)c1ccc(S(=O)(=O)c2ccc3c(c2)C(=O)N(c2ccc(O)cc2)C3=O)cc1,0,0,-36*,-2
COc1ccc2c3c(n(C)c2c1)[C@@H](CO)N(Cc1ccccc1F)CC31CCN(CC2CC2)CC1,-3,-1,-3,-11
CCCNC(=O)Nc1ccc2c(c1)OC[C@@H](C)N(Cc1ccccn1)C[C@@H](C)[C@@H](OC)CN(C)C2=O,-15,0,3,-1
C/C=C/c1ccc2c(c1)O[C@H](CN(C)C(=O)CC)[C@@H](C)CN([C@H](C)CO)S2(=O)=O,9,74*,-4,-9
C=C(C)n1c(=O)n(Cc2ccccc2C)c2ccccc21,6,0,-31*,0
Cc1ccc2nc(-c3ccc(N)cc3)sc2c1,69*,0,-44*,82*
N#CCC(=O)Nc1ccc(C(=O)OCC(=O)Nc2ccc3ccccc3c2)cc1,-7,/,-18*,5
COc1ccc(C(=O)Nc2ccc(Nc3ccccc3)cc2)cc1[N+](=O)[O-],0,0,-15*,18
O=C1CCN(c2ncccc2[N+](=O)[O-])CC1,-4,0,11,-21
CNC(=S)c1cc(C(C)(C)C)c(O)c(C(C)(C)C)c1,4,1,-21*,2
SMILES,EWS-Fli block,E-selectin induc,Ecoli rRNA inh,LGR2 inh
Cc1ccc(S(=O)(=O)N(C)C[C@H]2Oc3ccc(NC(=O)NC4CCCCC4)cc3C(=O)N([C@@H](C)CO)C[C@@H]2C)cc1,-3,0,1,-6
Oc1ccccc1/C=N/NC(=S)NC1CC2C=CC1C2 (stereo unspecified),-38,1,-39*,-77
O=C(C[C@@H]1C=C[C@H](NC(=O)C2CCOCC2)[C@@H](CO)O1)Nc1ccccc1,29,0,3,6
C[C@@H]1CCn2cc(nn2)COC[C@H](Cc2ccccc2)NC1=O,/,/,1,/
c1ccc(-n2nnnc2Sc2ncnc3sc4c(c23)CCCC4)cc1,/,/,/,66*
CN(C)C(=O)C[C@H]1CC[C@@H]2[C@@H](COc3ccc(NC(=O)C4CCCC4)cc3C(=O)N2C)O1,2,0,2,12
CN(C)/C=N/C1=C(C#N)C(c2cccs2)c2ccc3ccccc3c2O1 (stereo unspecified),54*,-1,-13,-65
CN(C)C(=O)[C@@H]1[C@@H](CO)[C@@H]2Cn3c(ccc(-c4cccc(F)c4)c3=O)[C@@H]2N1C(=O)c1cnccn1,4,0,3,2
